{"data": "Published values collected from several papers", "target": "Mitogen-activated protein kinase 7 (MAPK7, Homo sapiens, UniProt Q13164)", "note": "Compare with care: the assays were run in different laboratories."}
{"SMILES": "O=C(NS(=O)(=O)c1ccc(NCC2CCOCC2)c([N+](=O)[O-])c1)c1ccc(N2CCN(Cc3ccc(C(F)(F)F)cc3-c3ccc(Cl)cc3)CC2)cc1Oc1cnc2[nH]ccc2c1", "test": "cell-free assay, competition with immobilised ligand", "conditions": "1 µM", "remaining binding": "100%"}
{"SMILES": "F[C@@H]1CCN(c2nccc(-c3cnn4ncccc34)n2)C1", "test": "binding", "conditions": "1 µM", "remaining binding": "100%"}
{"SMILES": "O=C(c1ccc(Nc2nccc(-c3cc4ccccc4s3)n2)cc1)N1CCC(N2CCCC2)CC1", "test": "binding, competition with immobilised ligand", "conditions": "1 µM", "remaining binding": "100%"}
{"SMILES": "CN([C@@H]1CCc2c(CC(=O)O)c3ccccc3n2C1)S(=O)(=O)c1ccc(F)cc1", "test": "cell-free assay, competition with immobilised ligand", "conditions": "1 µM", "remaining binding": "100%"}
{"SMILES": "O=C(NCC1CCOCC1)c1n[nH]cc1NC(=O)c1c(F)cccc1F", "test": "binding, competition with immobilised ligand", "conditions": "1 µM", "remaining binding": "90%"}
{"SMILES": "C[C@@H]1CCN(c2nccc(-c3cnn4ncccc34)n2)C1", "test": "binding", "conditions": "1 µM", "remaining binding": "100%"}
{"SMILES": "CNC(=O)Nc1ccc2c(c1)[C@@]1(CC2)OC(=O)N(CC(=O)N(Cc2ccc(F)cc2)[C@@H](C)C(F)(F)F)C1=O", "test": "cell-free assay, competition with immobilised ligand", "conditions": "1 µM", "remaining binding": "85%"}
{"SMILES": "CN(C)c1nccc(-c2cnc3ncccn23)n1", "test": "binding", "conditions": "1 µM", "remaining binding": "92%"}
{"SMILES": "O=C(Nc1cnc(Oc2ccc(F)cc2)nc1)N1CCc2ncccc2[C@@H]1c1ccc(F)cc1", "test": "cell-free assay, competition with immobilised ligand", "conditions": "1 µM", "remaining binding": "96%"}
{"SMILES": "FC(F)(F)Oc1cccc(-c2cnc3ccc(-c4ccncc4)nn23)c1", "test": "cell-free assay, competition with immobilised ligand", "conditions": "5 µM", "remaining binding": "99%"}
{"SMILES": "FC(F)(F)c1ccc2c(c1)nc(-c1cccnc1)n2C1CC1", "test": "cell-free assay, competition with immobilised ligand", "conditions": "1 µM", "remaining binding": "100%"}
{"SMILES": "COc1ncc2cc3ccccc3nc2c1C#N", "test": "cell-free assay, competition with immobilised ligand", "conditions": "5 µM", "remaining binding": "100%"}
{"SMILES": "O=C(NCCCN1CCOCC1)c1ccc(Nc2ncc(Cl)c(-c3ccc(Cl)s3)n2)cc1", "test": "binding, competition with immobilised ligand", "conditions": "1 µM", "remaining binding": "28%"}
{"SMILES": "N[C@H]1CCN(c2nccc(-c3cnn4ncccc34)n2)C1", "test": "binding", "conditions": "1 µM", "remaining binding": "100%"}
{"SMILES": "COc1cnc(Nc2cccc(S(N)(=O)=O)c2)nc1N1CCN(c2ccccc2)CC1", "test": "binding, competition with immobilised ligand", "conditions": "1 µM", "remaining binding": "100%"}
{"SMILES": "CCN1CCN(Cc2ccc(C(=O)Nc3ccc(C)c(Oc4ccc5c(c4)CC(=O)N5)c3)cc2C(F)(F)F)CC1", "test": "binding, competition with immobilised ligand", "conditions": "1 µM", "remaining binding": "100%"}
{"SMILES": "CN([C@@H]1CCc2c(CC(=O)O)c3cc(S(C)(=O)=O)ccc3n2C1)S(=O)(=O)c1ccc(F)cc1", "test": "cell-free assay, competition with immobilised ligand", "conditions": "1 µM", "remaining binding": "96%"}
{"SMILES": "CN(c1nccc(-c2cnn3ncccc23)n1)C1CC1", "test": "binding", "conditions": "1 µM", "remaining binding": "100%"}
{"SMILES": "O=C(c1ccc(Nc2ncc(Cl)c(-c3ccc(Cl)s3)n2)cc1)N1CCC(N2CCCC2)CC1", "test": "binding, competition with immobilised ligand", "conditions": "1 µM", "remaining binding": "7.1%"}
{"SMILES": "Cc1cnn2ncc(-c3ccnc(N(C)C)n3)c2c1", "test": "binding", "conditions": "1 µM", "remaining binding": "96%"}
{"SMILES": "c1cncc(-c2cccc(Nc3nccc(NC4CCCCC4)n3)c2)c1", "test": "binding, competition with immobilised ligand", "conditions": "10 µM", "remaining binding": "92%"}
{"SMILES": "CN(C)C(=O)Cn1cc(-c2nc([C@@](C)(c3ccc(-c4cnc(N)nc4)cc3)C3CC3)no2)cn1", "test": "cell-free assay, competition with immobilised ligand", "conditions": "1 µM", "remaining binding": "90%"}
{"SMILES": "COc1ccnn2ncc(-c3ccnc(N(C)C)n3)c12", "test": "binding", "conditions": "1 µM", "remaining binding": "100%"}
